Experimental data as given in ChEMBL document CHEMBL2046415, “Double protein knockdown of cIAP1 and CRABP-II using a hybrid molecule consisting of ATRA and IAPs antagonist” (2012).
The source made the active and inactive calls. The calls are words filed in the database; no cut-off is given here. Square brackets hold non-standard residues; d marks the D form. Peptide text beside a SMILES is read from it. Dip = N[C@H](C(=O)O)C(c1ccccc1)c1ccccc1; Chg = N[C@H](C(=O)O)C1CCCCC1; NMeA = CN[C@@H](C)C(=O)O

How the values were obtained:
IMR-32 [1] = assay: Induction of apoptosis in human IMR32 cells assessed as activation of caspase 3/7 after 24 hrs relative to control; assay type: functional
How it was run: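 IMR-32 cells exposed to compounds for 24 h; caspase 3/7 activity expressed as fold increase over untreated control; values are means of triplicate determinations.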

IMR-32 [2] = assay: Activation of proteasome in human IMR32 cells assessed as induction of cIAP1 and CRABP-2 protein degradation at 3 to 30 uM after 24 hrs by Western blot analysis
IMR-32 [3] = assay: Antiproliferative activity against human IMR32 cells assessed as reduction of cell number at 30 uM after 24 to 72 hrs; assay type: functional, cell-based
HT-1080 [4] = assay: Activation of proteasome in human HT1080 cells expressing FLAG-tagged cIAP1 assessed as induction of cIAP1 and CRABP-2 protein degradation at 0.1 to 10 uM after 6 hrs by Western blot analysis
HT-1080 [5] = assay: Activation of proteasome in human HT1080 cells expressing FLAG-tagged cIAP1 assessed as induction of CRABP-2 protein degradation at 10 uM after 6 hrs by Western blot analysis
HT-1080 [6] = assay: Activation of proteasome in human HT1080 cells expressing FLAG-tagged cIAP1 assessed as induction of cIAP1 protein degradation at 10 uM after 6 hrs by Western blot analysis
HT-1080 [7] = assay: Induction of cIAP1 protein degradation in human HT1080 cells at 0.1 to 10 uM after 6 hrs by Western blot analysis; assay type: functional, cell-based
HT-1080 [8] = assay: Activation of proteasome in human HT1080 cells expressing FLAG-tagged cIAP1 assessed as induction of cIAP1 and CRABP-2 protein degradation after 6 hrs by Western blot analysis
[9] = target: T1, Retinoic acid receptor alpha (Homo sapiens) (UniProt P10276); assay: Induction of RARalpha degradation
T1 sequence (whole entry): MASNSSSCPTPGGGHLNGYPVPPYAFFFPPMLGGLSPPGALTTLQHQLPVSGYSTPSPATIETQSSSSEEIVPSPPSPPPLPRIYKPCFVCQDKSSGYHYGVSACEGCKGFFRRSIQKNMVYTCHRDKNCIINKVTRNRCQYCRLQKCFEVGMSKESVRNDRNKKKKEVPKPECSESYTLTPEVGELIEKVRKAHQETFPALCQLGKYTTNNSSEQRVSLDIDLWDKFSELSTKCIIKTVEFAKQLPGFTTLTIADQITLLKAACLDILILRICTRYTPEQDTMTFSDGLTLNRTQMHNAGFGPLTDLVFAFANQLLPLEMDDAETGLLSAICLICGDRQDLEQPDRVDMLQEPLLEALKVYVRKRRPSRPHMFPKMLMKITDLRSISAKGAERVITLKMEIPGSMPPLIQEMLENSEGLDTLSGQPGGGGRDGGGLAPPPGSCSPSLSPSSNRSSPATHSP

HT-1080 [10] = assay: Activation of proteasome in human HT1080 cells expressing FLAG-tagged cIAP1 assessed as induction of cIAP1 and CRABP-2 protein degradation at 10 uM after 6 hrs by Western blot analysis in presence of proteasome inhibitor MG132
How it was run: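 Compound exposure 6 h; proteasome inhibitor MG132 (10) added to the culture 30 min before compound; cIAP1 and CRABP-II levels then read by Western blot.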

SMILES	Activity (IMR-32 [2])	Activity (HT-1080 [5])	Activity (HT-1080 [6])	fold change (FC) (IMR-32 [1])	Activity (IMR-32 [3])	Activity (HT-1080 [7])	other results
CC1=C(/C=C/C(C)=C/C=C/C(C)=C/C(=O)O)C(C)(C)CC/C1=N\OCC(=O)NCCOCCOCCOC(=O)[C@H](CC(C)C)NC(=O)[C@@H](O)[C@H](N)Cc1ccccc1	Active			3.61	Active		Activity (HT-1080 [4]): Active
CC1=C(/C=C/C(C)=C/C=C/C(C)=C/C(=O)O)C(C)(C)CC/C1=N\OCC(=O)NCCOCCOCCNC(=O)[C@H](CC(C)C)NC(=O)[C@@H](O)[C@H](N)Cc1ccccc1	Active			1.84			
CC1=C(/C=C/C(C)=C/C=C/C(C)=C/C(=O)O)C(C)(C)CCC1		inactive	inactive				
COC(=O)[C@H](CC(C)C)NC(=O)[C@@H](O)[C@H](N)Cc1ccccc1						Active	

Now from value to compound, other results behind:

Activity (IMR-32 [2])	Activity (HT-1080 [5])	Activity (HT-1080 [6])	SMILES	fold change (FC) (IMR-32 [1])	Activity (IMR-32 [3])	Activity (HT-1080 [7])	other results
	inactive	Active	CN[C@@H](C)C(=O)N[C@H](C(=O)N1CCC[C@H]1C(=O)N[C@H](C(=O)OC)C(c1ccccc1)c1ccccc1)C1CCCCC1 (H-[NMeA][Chg]P[Dip]-OMe)			Active	
Active		Active	CN[C@@H](C)C(=O)N[C@H](C(=O)N1CCC[C@H]1C(=O)N[C@H](C(=O)NCCOCCOCCNC(=O)CO/N=C1\CCC(C)(C)C(/C=C/C(C)=C/C=C/C(C)=C/C(=O)O)=C1C)C(c1ccccc1)c1ccccc1)C1CCCCC1	4.44	Active		Activity (HT-1080 [8]): Dose-dependent effect; Activity [9]: inactive; Activity (HT-1080 [10]): inactive
